Source: PubChem BioAssay
procasp7 counter – counter-screen: procaspase-7 (human) activation; hit rate 0.093% among 330,000; activation, % at 8.5 µM; P55210; recombinant procaspase-7, Ac-DEVD-pNA absorbance 405 nm; D23A/D198A/D206A triple mutant, cannot self-cleave; scale: DMSO 0, 5 µM enzyme 100; AID 463210;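 active means percent activation above the screen-wide mean plus 3 SD, cut at about 25% in these data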
Target sequence (P55210 whole entry D23A/D198A/D206A): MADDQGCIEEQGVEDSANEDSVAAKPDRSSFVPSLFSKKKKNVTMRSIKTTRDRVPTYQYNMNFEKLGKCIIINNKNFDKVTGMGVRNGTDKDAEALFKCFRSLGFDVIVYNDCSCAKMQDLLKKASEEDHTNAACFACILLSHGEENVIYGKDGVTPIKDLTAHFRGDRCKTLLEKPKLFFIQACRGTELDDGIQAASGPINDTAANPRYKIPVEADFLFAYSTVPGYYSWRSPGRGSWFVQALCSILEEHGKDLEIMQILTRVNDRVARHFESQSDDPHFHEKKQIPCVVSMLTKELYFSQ
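signal = Epi-absorbance of released pNA at 405 nm, two timepoints | assay system = Uncleavable procaspase-7 mutant enzyme | reagent = Ac-DEVD-pNA substrate, 400 µM as added | times = 1 h enzyme–compound preincubation and 2 h substrate reaction, both 25 °C | benchmarks = low DMSO alone, high DMSO plus 5 µM PC-7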
PP5 primary – inhibitors of human protein phosphatase 5 (PP5); P53041; purified PP5c, OMFP substrate fluorescence; inhibition, % at 6.7 µM; hit rate 0.18% among 320,000; AID 1987;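 active means inhibition above the campaign's mean inhibition across all tested compounds plus 3 SD, cut at about 9.5% in these data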;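 further: 0% = DMSO only and 100% = 100 µM cantharidin control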
PP1 inh – blocks human PP1-alpha phosphatase, a PP5 counter-screen; purified PP1alpha, OMFP fluorescence; AID 2235; inhibition, % at 6.7 µM; hit rate 0.9% among 320,000; P62136;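 active means inhibition above the mean inhibition of all tested compounds plus 3 SD, computed separately for each screening campaign, cut at about 15% in these data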
proCasp3 act – activates human procaspase-3; P42574; recombinant procaspase-3 D3A, Ac-DEVD-pNA absorbance 405 nm; activation, % at 8.5 µM; hit rate 0.11% among 330,000; AID 463141;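 active means activation above the mean of all tested compounds plus 3 SD, cut at about 21% in these data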;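 further: 0% = DMSO alone and 100% = DMSO wells spiked with extra 5 µM PC-3 D3A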
Target sequence (P42574 whole entry D9A/D28A/D175A): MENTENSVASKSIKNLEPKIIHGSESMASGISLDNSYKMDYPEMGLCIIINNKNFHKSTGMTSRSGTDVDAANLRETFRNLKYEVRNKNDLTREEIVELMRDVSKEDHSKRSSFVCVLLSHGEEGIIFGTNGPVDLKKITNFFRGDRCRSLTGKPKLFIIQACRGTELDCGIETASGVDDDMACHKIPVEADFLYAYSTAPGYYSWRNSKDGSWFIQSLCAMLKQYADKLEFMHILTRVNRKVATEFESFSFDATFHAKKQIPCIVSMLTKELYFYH
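Compound: 8.5 µM single point, 0.8% DMSO / Material: Autoprocessing-dead procaspase-3 D3A mutant enzyme / Timing: 1 h preincubation plus 2 h reaction at 25 °C / Medium: Zinc-free HEPES/NaCl buffer with 0.01% Triton X-100 at pH 7.4 / Technique: 405 nm absorbance of p-nitroaniline, reads at 0 and 120 min / Repeats: one well per compound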
Numbers without * were called inactive; · = not tested or not shown. This is a sample that favours compounds with a hit; in the whole collection about 1.2% have one here.

SMILES	procasp7 counter	PP5 primary	PP1 inh	proCasp3 act
O=C(COC(=O)/C=C/c1ccco1)NCc1ccc2c(c1)OCO2	5	-2	-5	-3
Cc1ccc2nc(-c3ccncc3)c(Nc3ccccc3)n2c1	4	4	1	5
COc1ccc(O[C@H]2C=C[C@@H](c3ccccc3)O[C@@H]2CO/N=C(\C)CCN2CCc3nc(-c4ccccc4)c(-c4ccccc4)cc3C2)cc1	-4	2	19*	3
O=C(N/N=C/c1ccc2c(c1)OCO2)c1sc2cc(Cl)ccc2c1Cl	-11	0	-5	-7
O=C1CC(N2CCN(c3nc4ccccc4s3)CC2)C(=O)N1c1cccc(F)c1 (stereo unspecified)	-2	1	-1	-4
COc1ccc(C(C[N+](=O)[O-])c2c(-c3ccccc3)cc3ccccn23)c(OC)c1 (stereo unspecified)	-7	-3	17*	-8
COc1cc(C2C(C(=O)c3ccco3)=C(O)C(=O)N2CCc2ccccc2)ccc1O (stereo unspecified)	5	2	15*	6
O=C(O)CN1C(=O)/C(=C/C=C/c2ccccc2)SC1=S	-1	3	2	0
CCc1cc(C(=O)N(CC)CC(=O)Nc2ccc(OC)cc2)sc1C	0	0	1	-1
Cc1ccccc1OCC(=O)NNC(=S)NC(=O)c1ccco1	-2	0	17*	-12
O=S(=O)(Nc1c(O)ccc2ccccc12)c1cccc2ccccc12	-18	5	0	-7
COc1cccc2sc(Nc3nc(-c4ccccn4)cs3)nc12	-12	1	17*	-5
COC(=O)c1cnn2c1C(=O)N(Cc1cccs1)CC2	5	0	-4	-4
Cc1cccc(OCCCN2C(=O)C(=O)c3cc(C)ccc32)c1	6	2	16*	3
COC(=O)CCC(=O)OC1(C)C(=O)C2=CN(CCc3c[nH]c4ccccc34)C(c3ccc(OC)cc3)=CC2=C(Br)C1=O (stereo unspecified)	-8	3	9	-5
Cc1[nH][nH]c(=O)c1C(c1c(C)[nH][nH]c1=O)c1cn(Cc2cccc3ccccc23)c2ccccc12	-25	3	16*	-10
O=C1c2ccccc2C(O)(c2ccccc2)N1c1ccncc1 (stereo unspecified)	-15	-1	16*	-7
N#Cc1c(N)sc(=S)c2c1CCN(Cc1ccccc1)C2	-19	2	20*	-15
O=C(Nc1ncn[nH]1)c1ccc(Cl)c(S(=O)(=O)Nc2ccc(Cl)cc2)c1	2	2	17*	2
CCCOc1ccc(OCCSc2ncccn2)cc1	-13	2	16*	6
Cc1nn(-c2ccccn2)c2c1C(c1c(F)cccc1Cl)C1=C(N2)c2ccccc2C1=O (stereo unspecified)	4	3	17*	2
COc1ccc(N(C=O)C(C(=O)Nc2c(C)cccc2C)c2ccccc2)cc1 (stereo unspecified)	7	-1	-3	-3
Cc1noc(/C=C/c2ccco2)c1S(=O)(=O)N1CCC(C(=O)N2c3ccccc3CC2C)CC1 (stereo unspecified)	3	0	17*	-8
COC(=O)C1=C(C)N(Cc2ccccc2)C(=NCCCCO)N[C@H]1c1ccccc1	-13	3	16*	-1
Fc1cccc(Cl)c1CNc1ccc(N2CCCC2)cc1	-1	3	17*	6
SMILES	procasp7 counter	PP5 primary	PP1 inh	proCasp3 act
CCc1cc(=O)oc2cc(C)c(CN3CCCCC3)c(O)c12	5	0	8	-2
O=C(CCN1C(=O)/C(=C/C=C/c2ccccc2)SC1=S)Nc1ccccn1	-9	-1	1	-14
O=C(N/C=C/c1ccccc1)c1ccccc1	-2	0	0	5
COc1cccc(C(=O)OCC(=O)NCCc2ccccc2)c1OC	-1	-3	-4	16
COc1ccc(N2CCN(C(=O)CNC(=O)c3ccccc3Cl)CC2)cc1	4	0	0	12
C=CCn1c(COc2ccccc2-c2ccccc2)nnc1SCC(=O)NC(=O)NCc1ccco1	-5	5	16*	-6
COCC(=O)Nc1ccccc1C(=O)NC(C)C	-5	1	-3	2
O=C(COc1ccccc1F)Nc1cc(S(=O)(=O)Nc2cccc(Cl)c2)ccc1O	-8	2	3	-4
COc1ccc(NC(=O)c2cc(S(=O)(=O)N3CCCCC3)c[nH]2)c(OC)c1	2	1	-2	3
CCOc1ccc(N2CC(C(=O)Nc3nnc(Cc4ccc(OC)cc4)s3)CC2=O)cc1 (stereo unspecified)	-2	3	16*	-4
Cc1ccccc1N(C(=O)c1snc(C(N)=O)c1N)C(C(=O)NC1CCCCC1)c1ccc(O)cc1 (stereo unspecified)	22	5	2	13
O=C(NCCCCc1ccccc1)C12CN(Cc3ccccc3)CC1C(c1ccc([N+](=O)[O-])cc1)=NO2 (stereo unspecified)	14	4	7	-2
O=C1C(=O)N(C/C=C/c2ccccc2)c2ccccc21	-1	0	17*	-1
COc1cccc(C(=O)NCC(c2ccco2)N2CCOCC2)c1 (stereo unspecified)	10	0	-3	-2
Cc1cc(-c2csc(NC(=O)c3ccc(=O)n(C)n3)n2)c(C)n1CC1CCCO1 (stereo unspecified)	-5	4	16*	3
Cc1ccc(-n2nc3c(N4CCC(C(=O)NCc5ccccc5C)CC4)nnc(C)c3c2C)cc1	-2	4	16*	3
O=C(CCC1CCCC1)NNC(=O)c1ccc(F)cc1	-6	3	-1	8
C#CCOCCOCCOCCNc1nc(N2CCN(C(=O)CCCCCCCCCCNC(=O)[C@H]([C@@H](C)CC)n3cc(CCCCCN)nn3)CC2)nc(N2CCN(C(=O)CCCCCCCCCCNC(=O)[C@@H]([C@H](C)CC)n3cc(CCCCCN)nn3)CC2)n1	-3	3	64*	-8
CCCCn1c(-c2cccc3ccccc23)nc2cc3[nH]c(=O)c(C(C)C)nc3cc21	-4	4	16*	5
Cc1cc(N2C(=O)C(=O)/C(=C(/O)c3ccc(F)cc3)C2c2cccc(Br)c2)no1 (stereo unspecified)	-4	-1	16*	-7
COc1ccc(-c2cc(C(=O)OCC(=O)NC3CC3)c3ccccc3n2)cc1	26*	2	0	44*
COc1ccccc1N1CCN(C(=O)CSc2nc3ccccc3[nH]2)CC1	-1	4	17*	5
COc1cccc(S(=O)(=O)NC2CCN(C#N)C2)c1 (stereo unspecified)	-5	0	0	6
C#CCOCCOCCOCCNc1nc(N2CCN(C(=O)CCCCCCCCCCNC(=O)[C@H]([C@@H](C)CC)n3cc(CCCCN=C(N)N)nn3)CC2)nc(N2CCN(C(=O)CCCCCCCCCCNC(=O)[C@H]([C@@H](C)CC)n3cc(CCCCN=C(N)N)nn3)CC2)n1	-6	9	74*	-11
c1ccc(Oc2nnc(-c3cccs3)c3ccccc23)cc1	5	1	16*	2
Cc1ccc(S(=O)(=O)Nc2cc3c(cc2C#N)OCO3)cc1C(N)=O	-1	1	0	-1
CCOc1c(CNCCCSc2nc(C)cc(C)n2)cccc1OC	-9	3	-1	8
COc1ccc(S(=O)(=O)N2CCCCC2)cc1NC(=O)c1ccc(CS(C)(=O)=O)cc1	-8	4	2	-5
